Sampled rows, rich in hits. Any-hit rate of the full collection: about 1.9%.
CHRM4 agonist – human M4 muscarinic receptor agonists, primary screen, CHO-K1 cells, Fluo-8 calcium fluorescence | activation, % at 3 µM | 0.14% of 360,000 active | CHO-K1 hM4/Gqi5; vehicle 0%, full acetylcholine response 100% | AID 624127, 2012 | Muscarinic acetylcholine receptor M4 (Homo sapiens), P08173;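 active = activation above the run mean over all test wells plus 3 SD, cut at about 32% in these data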;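 note: peak over basal fluorescence ratio per well then scaled between controls; 0% = DMSO wells and 100% = acetylcholine at EC100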
Target sequence (P08173 whole entry, looked up): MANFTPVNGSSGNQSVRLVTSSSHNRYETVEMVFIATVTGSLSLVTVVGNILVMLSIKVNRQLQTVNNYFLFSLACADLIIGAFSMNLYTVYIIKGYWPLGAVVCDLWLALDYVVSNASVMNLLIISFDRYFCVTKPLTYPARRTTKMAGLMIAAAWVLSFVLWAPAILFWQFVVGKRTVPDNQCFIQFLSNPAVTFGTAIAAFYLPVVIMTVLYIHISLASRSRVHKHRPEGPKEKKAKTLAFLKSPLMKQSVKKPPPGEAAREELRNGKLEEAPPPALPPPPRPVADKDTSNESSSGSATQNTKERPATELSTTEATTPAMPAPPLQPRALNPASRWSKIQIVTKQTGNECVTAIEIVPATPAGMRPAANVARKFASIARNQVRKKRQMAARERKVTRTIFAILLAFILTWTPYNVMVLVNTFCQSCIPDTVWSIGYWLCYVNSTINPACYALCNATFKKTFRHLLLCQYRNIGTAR
CHRM5 agonist – human M5 muscarinic receptor agonists, primary screen, CHO-K1 cells, Fluo-8 calcium fluorescence | Muscarinic acetylcholine receptor M5 (Homo sapiens), P08912 | CHO-K1 hM5 cells; 0% DMSO wells, 100% maximal acetylcholine response | activation, % at 3 µM | 0.19% of 360,000 active;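 active = activation above the run's mean over test compounds plus 3 SD, cut at about 23% in these data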;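 note: signal is peak over basal fluorescence ratio across the kinetic read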
CHRM4 PAM – human M4 muscarinic receptor positive allosteric modulators, primary screen, CHO-K1 cells, Fluo-8 calcium fluorescence | Muscarinic acetylcholine receptor M4 (Homo sapiens), P08173 | CHO-K1 hM4/Gqi5, ACh EC20; 0% = ACh EC20, 100% = maximal ACh | activation, % at 3 µM | 0.4% of 360,000 active;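 active = activation above its plate's cutoff, the mean activation of sample wells plus 3 SD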
M4 antag – human M4 muscarinic receptor antagonists, primary screen, CHO cells, Fluo-8 calcium fluorescence | Muscarinic acetylcholine receptor M4 (Homo sapiens), P08173 | CHO-hM4 cells, ACh EC80 | inhibition, % at 3 µM | 0.73% of 360,000 active | AID 624125, 2012;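 active = inhibition above its plate's cutoff, the mean inhibition of sample wells plus 3 SD, cut at about 27% in these data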;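 note: 0% = acetylcholine EC80 with DMSO and 100% = DMSO without agonist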
CHRM5 antagonist – human M5 muscarinic receptor antagonists, primary screen, CHO cells, Fluo-8 calcium fluorescence; CHO-hM5 cells, ACh EC80; inhibition, % at 3 µM; 0.59% of 360,000 active;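 active = inhibition above a per-plate cutoff, the mean of that plate's test compounds plus 3 SD, cut at about 27% in these data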;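 note: 0% = acetylcholine EC80 with DMSO and 100% = DMSO without agonist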
CHRM5 PAM – human M5 muscarinic receptor positive allosteric modulators, primary screen, CHO-K1 cells, Fluo-8 calcium fluorescence; Muscarinic acetylcholine receptor M5 (Homo sapiens), P08912; CHO-K1 hM5, ACh EC20 PAM; 0% = ACh EC20, 100% = ACh EC100; activation, % at 3 µM; 0.3% of 360,000 active; AID 624038, 2012;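 active = activation above the run cutoff, the mean activation of all test compounds plus 3 SD, cut at about 18% in these data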
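system = human M5 receptor in CHO-K1 cells | reagent = EC20 acetylcholine as agonist stimulus | compound dosing = single-point, 3 µM nominal | incubation = Fluo-8 loading 80 min at 37 °C plus 30 min room temperature | detection = Fluo-8 calcium dye fluorescence, kinetic read | benchmarks = low control EC20 acetylcholine (0%), high control EC100 acetylcholine (100%)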
Numbers without * were called inactive.

SMILES	CHRM4 agonist	CHRM5 agonist	CHRM4 PAM	M4 antag	CHRM5 antagonist	CHRM5 PAM
CCn1c2ccccc2c2nnc(SCCN3CCCCC3)nc21	0.8	-15.4	-14.7	27.6*	5.6	2.1
O=C(Cc1ccc(Br)cc1)Nc1ccccc1N1CCCC1	0.2	-2.4	7.4	-2.2	-4.8	5.8
C=CC[C@@H](CC(=O)NCCO)C(=O)N[C@H](C)COC(=O)[C@@H](CC=C)Cc1ccc(F)cc1	0.9	-0.1	3.4	-1.1	6.6	2.9
CCOC(=O)N1CCN(C(=O)CS(=O)(=O)Cc2nc(-c3cccc(OC)c3)oc2C)CC1	4.7	0.8	-0.9	-6.8	-0.6	-0.3
CC(=NNc1nc2ccccc2s1)c1ncccn1	12.3	11.4	-0.4	48.1*	15.6	0.6
Cc1cc2c3c([nH]c2cc1S(=O)(=O)NCc1ccc(CN2CCCCCC2)o1)CCCC3=O	0.3	-10.8	-27.3	68.2*	0.9	-2.8
Cn1c(N)c(C(=O)COC(=O)Cc2ccc(Br)cc2)c(=O)n(C)c1=O	0.6	1.6	14.2	-10.4	-10.1	8.8
CCN(C(=O)Cc1c(C(=O)O)n(C)c2ccccc12)c1ccc(F)cc1	15.2	5.3	-10.4	3.7	8.7	-10.4
Cc1ccc2nc(SCC(=O)O)nc(C)c2c1	0.9	-0.1	18.8*	-1.3	-3.5	4.5
COc1ccc(C2c3c(ncn(CCCO)c3=N)Oc3ccc4ccccc4c32)cc1OC (stereo not drawn)	0.7	-1.7	11.5*	0.8	-4.2	6.5
COC(=O)c1c(C)[nH]c(C(=O)CN2C(=O)C3CC=CCC3C2=O)c1C (stereo not drawn)	3.2	3.9	26.2*	0.3	3.1	3.0
Cc1cc([N+](=O)[O-])nn1CCC(=O)Nc1nccs1	3.4	4.7	19.4	-8.1	-33.6	18.3*
COc1ccc(N(C(=O)COc2ccccc2OC)S(=O)(=O)c2ccc(C)cc2)cc1	1.1	-3.7	26.3*	-5.7	-3.5	6.3
COc1cccc(OCCCCCN2CCOCC2)c1	7.7	-7.0	-8.1	-0.5	2.1	-7.5
O=C(Nc1ccc(F)c(Cl)c1)C1CCCN(C2=NS(=O)(=O)c3ccccc32)C1 (stereo not drawn)	1.6	0.4	24.0*	-10.2	-9.9	13.2
COc1cc(/C=C2\SC(=O)N(CCNC(=O)c3c(C)noc3C)C2=O)cc(OC)c1OC	0.9	0.9	8.9	-7.8	8.0	-9.1
O=C(O)COCC(=O)N1CCN(C(c2ccccc2)c2ccccc2)CC1	15.7	-16.4	-50.4	40.8*	40.0*	-31.2
Cn1c(CC(=O)Nc2ccccc2)nnc1SCC(=O)Nc1ccc(N2CCOCC2)cc1	-0.5	-3.9	-2.2	-9.3	7.9	2.7
COc1ccc(Oc2ncnc3sccc23)cc1	2.0	-1.6	10.9	-11.5	-7.5	18.3*
CCCC(O)(CCN1CCOCC1)c1ccc(Cl)cc1 (stereo not drawn)	0.7	-19.0	-40.4	21.6	19.0	-30.4
O=C(NC(=S)NC(CO)c1ccccc1)c1ccc(F)cc1 (stereo not drawn)	1.3	1.6	15.0	-30.2	-4.2	2.3
CC(C)N(C(=S)Nc1cccc(S(=O)(=O)N(C)C)c1)c1ccccc1	0.9	5.0	2.2	-0.8	3.3	19.0*
COc1cc(C(=O)NC2(C(F)(F)F)NC(=O)N(CCCc3ccccc3)C2=O)cc(OC)c1OC (stereo not drawn)	10.3	0.7	-12.5	9.3	0.9	-11.2
Cn1nnnc1SCC(=O)N1c2ccccc2Sc2ccc(Cl)cc21	1.9	-11.9	-13.2	13.9	9.5	-13.0
CCN1CCN(CC(=O)Nc2ccc3c(c2)OCCO3)C(=O)C1=O	-0.2	0.7	30.6*	-12.4	-4.4	-4.5
SMILES	CHRM4 agonist	CHRM5 agonist	CHRM4 PAM	M4 antag	CHRM5 antagonist	CHRM5 PAM
COc1ccc2[nH]c3c(=O)n(CCCN4CCOCC4)cnc3c2c1	1.6	4.5	10.6	1.7	-14.2	20.9*
COc1cccc(NC(=O)Nc2ccc(C(C)(C)C)cc2)c1	12.7	4.4	-18.0	18.9	34.8*	-20.3
Cc1cc2nc(-c3ccccc3)c(CC3CCCCC3)n2c(C)c1Br	-0.2	2.7	-0.2	-6.8	-1.8	-14.0
CCCN(CC(=O)Nc1ccc(Cl)cc1Cl)C(=O)c1ccc(=O)[nH]c1	0.3	-4.0	7.1	-6.4	5.0	-1.8
Cc1ccc2c(c1)N(C(=O)CCC(=O)N1CCN(c3ccccn3)CC1)CC(C)O2 (stereo not drawn)	3.5	-0.2	-4.6	2.8	4.1	-4.5
CCn1c(SCC(=O)NC2CC2)nnc1C(C)Oc1ccccc1 (stereo not drawn)	0.8	-1.9	0.9	0.1	1.6	2.1
COc1ccc(-c2csc(NC(=O)CN3C(=O)C4CC=CCC4C3=O)n2)cc1OC (stereo not drawn)	8.5	-0.9	-5.5	8.2	28.6*	-13.5
O=C(C[C@H]1C/C=C\C[C@H](Cc2ccc(F)cc2)C(=O)OCCNC1=O)NCCO	0.4	2.7	4.1	-3.3	4.7	4.1
O=C(c1cccc(S(=O)(=O)N2CCc3ccccc32)c1)N1CCN(CCO)CC1	0.9	1.1	-1.2	6.3	-3.3	3.8
CC(C)(C)c1ccccc1NC(=O)c1cc(-c2ccncc2)nc2ccccc12	7.7	-2.9	-5.7	-0.1	21.1	-15.3
O=C(Nc1ccc(F)cc1)C(c1cc2ccccc2o1)N1CCN(c2ccncc2)CC1 (stereo not drawn)	12.5	0.0	-1.2	-7.9	4.8	-7.5
O/N=C/c1cccc[n+]1CCCCCC[n+]1ccccc1/C=N/O	0.2	-20.8	-8.7	13.3	2.8	2.8
COc1ccc(CNc2nc(NCc3ccc(OC)cc3)c3[nH]cnc3n2)cc1	3.0	7.9	6.2	4.5	-9.0	13.6
c1ccc(N2OCC3Cn4c(nc5ccccc54)C32)cc1 (stereo not drawn)	2.2	4.3	24.4*	-0.7	-13.3	6.2
COC(=O)Cn1nc(-c2ccccc2)n(-c2ccccc2)c1=S	1.0	-3.6	-5.2	5.5	-0.4	-4.9
COc1ccc(NC(C)=O)cc1C	0.7	0.7	3.2	14.2	12.5	-0.8
CCN(CC)CCNC(C(=O)Nc1cccc(C(C)=O)c1)c1ccccc1 (stereo not drawn)	0.6	-10.0	-19.3	53.8*	19.0	-21.3
CCN(CC)CCN1c2ccccc2Sc2ccc3ccccc3c21	4.1	-7.2	-15.4	20.5	80.2*	-21.3
Cc1cccc(NC(=S)NC2CCN(Cc3ccccc3)CC2)c1C	4.8	0.2	23.6*	4.9	-6.8	8.7
CC1CCC2C(=O)N(c3ccc(NC4CCN(Cc5ccccc5)CC4)c([N+](=O)[O-])c3)C(=O)C2C1 (stereo not drawn)	4.0	-18.0	-59.3	28.8*	24.3	-35.7
O=C(NC(c1cccnc1)C(F)(F)F)c1cc(COc2ccc3c(c2)CCCC3)on1 (stereo not drawn)	9.6	4.6	-5.1	20.0	28.7*	-10.4
COc1ccc(N=C2C(=O)Nc3ccccc32)cc1	-0.2	1.5	-1.3	4.1	3.2	-0.2
Cc1cccc(Nc2nc(-c3c(C)nc4ccccn34)cs2)c1	19.5	2.5	-11.2	31.3*	34.8*	-20.7
CCOc1ccc(-c2n[nH]c(=S)n2Cc2ccccc2)cc1	-0.6	-3.9	-2.4	1.7	13.8	-2.9
C[C@@H]1CN([C@H](C)CO)C(=O)CCCn2nncc2CO[C@H]1CN(C)Cc1ccc(Oc2ccccc2)cc1	1.3	-3.8	-13.2	36.9*	3.1	-4.3
